The values that follow come from ChEMBL document CHEMBL4311947, “Discovery of Novel Naphthylphenylketone and Naphthylphenylamine Derivatives as Cell Division Cycle 25B (CDC25B) Phosphatase Inhibitors: Design, Synthesis, Inhibition Mechanism, and in Vitro Efficacy against Melanoma Cell Lines” (J Med Chem, 2019).

Assay [1] concerns A-375. The experiment in a line: Induction of cell cycle arrest in human A375 cells assessed as increase in accumulation at G2/M phase at 10 uM after 8 hrs by propidium iodide staining based flow cytometric method. Type of assay: functional. The essentials: (§1)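 Seeded at 3×10^5 cells/well for 24 h at 37°C, then exposed to 10 µM inhibitor or 0.5% (v/v) DMSO for 8 or 16 h. Trypsin-harvested, fixed in cold 70% ethanol at -20°C for 1 h, stained 30 min at 4°C with 50 µg/mL PI in non-lysis solution. Phase distribution (sub-G1, G0/G1, S, G2/M) read by FACScan; triplicate experiments, mean ± SE.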
For orientation: In flow cytometry, cells or beads pass a laser one at a time.

Assay [2] deals with T1, M-phase inducer phosphatase 2 (Homo sapiens) (UniProt P30305).
T1 sequence (whole entry): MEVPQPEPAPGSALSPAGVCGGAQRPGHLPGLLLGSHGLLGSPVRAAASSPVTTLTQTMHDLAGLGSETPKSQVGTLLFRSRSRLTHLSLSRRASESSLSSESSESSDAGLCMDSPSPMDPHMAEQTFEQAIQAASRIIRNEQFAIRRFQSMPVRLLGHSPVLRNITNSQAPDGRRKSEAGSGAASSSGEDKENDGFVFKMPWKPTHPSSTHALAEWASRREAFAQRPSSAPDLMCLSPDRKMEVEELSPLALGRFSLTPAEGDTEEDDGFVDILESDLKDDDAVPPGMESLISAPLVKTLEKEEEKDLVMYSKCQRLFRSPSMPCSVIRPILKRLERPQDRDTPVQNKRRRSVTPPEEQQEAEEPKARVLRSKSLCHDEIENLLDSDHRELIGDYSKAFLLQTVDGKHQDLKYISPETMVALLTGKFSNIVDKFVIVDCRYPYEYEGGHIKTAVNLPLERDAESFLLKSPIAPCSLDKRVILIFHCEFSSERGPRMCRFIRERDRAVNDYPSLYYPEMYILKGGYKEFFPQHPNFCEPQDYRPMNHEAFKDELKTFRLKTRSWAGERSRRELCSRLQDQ
The experiment in a line: Inhibition of N-terminal His6-tagged human CDC25B (377 to 550 residues) expressed in Escherichia coli BL21(DE3) cells assessed as reduction in Vmax using OMFP as substrate by double reciprocal Lineweaver-Burk plot analysis. The essentials: (§2)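 Recombinant CDC25 form (15–25 nM) in 20 mM Tris-HCl pH 7.8, 0.5 mM TCEP, 1% (v/v) DMSO, with or without inhibitor. Reaction started with 0.5–25 µM OMFP; O-methylfluorescein formation followed continuously at 30°C (ex 485/em 530 nm). Initial rates (AU/min) analysed in Lineweaver-Burk plots for Vmax, KM and mechanism; Ki averaged from at least three independent experiments, only roughly estimated for mixed inhibition.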

In assay [3] the target is T2, M-phase inducer phosphatase 3 (Homo sapiens, UniProt P30307).
T2 sequence (P30307 whole entry): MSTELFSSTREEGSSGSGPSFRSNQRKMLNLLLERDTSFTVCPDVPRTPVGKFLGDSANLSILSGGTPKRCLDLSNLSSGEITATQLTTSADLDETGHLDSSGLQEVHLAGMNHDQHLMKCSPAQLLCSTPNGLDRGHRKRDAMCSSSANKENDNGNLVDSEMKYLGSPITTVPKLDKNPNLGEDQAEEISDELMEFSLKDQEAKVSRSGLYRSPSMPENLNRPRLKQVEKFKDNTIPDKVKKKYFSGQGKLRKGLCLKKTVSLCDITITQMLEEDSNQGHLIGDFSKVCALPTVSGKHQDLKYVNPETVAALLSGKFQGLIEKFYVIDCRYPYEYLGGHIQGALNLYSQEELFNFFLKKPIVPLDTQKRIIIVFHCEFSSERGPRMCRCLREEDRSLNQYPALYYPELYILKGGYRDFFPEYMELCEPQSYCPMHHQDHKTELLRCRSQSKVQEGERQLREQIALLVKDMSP
The experiment in a line: Inhibition of N-terminal His6-tagged human CDC25C (280 to 454 residues) expressed in Escherichia coli BL21(DE3) cells using OMFP as substrate by double reciprocal Lineweaver-Burk plot analysis. The essentials:
as §2

For assay [4], the target named is T3, M-phase inducer phosphatase 2 (Homo sapiens, UniProt P30305).
T3 sequence (P30305 whole entry): T1 sequence (whole entry)
The experiment in a line: Uncompetitive inhibition of N-terminal His6-tagged human CDC25B (377 to 550 residues) expressed in Escherichia coli BL21(DE3) cells using OMFP as substrate by double reciprocal Lineweaver-Burk plot analysis. The essentials: as §2

Assay [5] addresses T1, M-phase inducer phosphatase 2 (Homo sapiens). The experiment in a line: Inhibition of N-terminal His6-tagged human CDC25B (377 to 550 residues) expressed in Escherichia coli BL21(DE3) cells at 10 uM by spectrofluorimetric analysis.
Assay [6] deals with A2058. The experiment in a line: Induction of cell cycle arrest in human A2058 cells assessed as increase in accumulation at subG1 phase at 10 uM after 16 hrs by propidium iodide staining based flow cytometric method. The assay is classed as functional. The essentials:
as §1

The subject of assay [7] is A2058. The experiment in a line: Induction of cell cycle arrest in human A2058 cells assessed as decrease in accumulation at G0/G1 phase at 10 uM after 16 hrs by propidium iodide staining based flow cytometric method. The assay is classed as functional. The essentials:
as §1

The test system of assay [8] is A-375. The experiment in a line: Induction of cell cycle arrest in human A375 cells assessed as decrease in accumulation at G0/G1 phase at 10 uM after 16 hrs by propidium iodide staining based flow cytometric method. Type of assay: functional. The essentials:
as §1

The subject of assay [9] is A-375. The experiment in a line: Induction of cell cycle arrest in human A375 cells assessed as decrease in accumulation at G0/G1 phase at 10 uM after 8 hrs by propidium iodide staining based flow cytometric method. The assay is classed as functional. The essentials:
as §1

The source made the active and inactive calls. No cut-off for these calls is given here.

Regarding `CCOC(=O)c1cccc(Nc2cc(OC)cc3ccccc23)c1`, the result in the assay on A-375 [1], with A2058 [7], with A-375 [8] and in the assay on A-375 [9] was Active. The inhibition result in assay [2] is “Active”. Further, the Ki in [3] was found to be 1.9 µM; in assay [4], 8.5 µM. In addition, the inhibition result in [5] was “inactive”. The outcome with A2058 [6] was inactive.

In general, Ki refers to a dissociation constant, usually derived from enzyme kinetics or from competition with a known ligand. Read a low Ki as tighter binding.
